In ChEMBL document CHEMBL3046951, “Volatile constituents from the leaves of Callicarpa japonica Thunb. and their antibacterial activities” (2004):

Tests used:
Format in all cases: functional
[1] = system: Bacillus cereus; test: Antimicrobial activity against Bacillus cereus ATCC 11778 assessed as growth inhibition rate at 43 mg/l after 72 hr by spectrophotometry; conditions: ATCC 11778, 72 h, read-out: GI
Procedure, shortened: (§1)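 Pure volatile compounds (purity >95%; one at 90%) were tested against B. cereus ATCC 11778. The strain was grown at 30 °C in nutrient broth for 24 h, then subcultured for 18 h. Optical density was read in a Bioscreen C every 24 h for 72 h, with 10% Tween 80 as the control.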

[2] = system: Vibrio parahaemolyticus; test: Antimicrobial activity against Vibrio parahaemolyticus ATCC 33844 assessed as growth inhibition rate at 21.52 mg/l after 72 hr by spectrophotometry; conditions: ATCC 33844, 72 h, read-out: GI
[3] = system: Listeria monocytogenes; test: Antimicrobial activity against Listeria monocytogenes ATCC 19111 assessed as growth inhibition rate at 247 mg/l after 72 hr by spectrophotometry; conditions: ATCC 19111, 72 h, read-out: GI
Procedure, shortened: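 L. monocytogenes was grown at 30 °C in tryptic soy broth, subcultured for 18 h, and exposed to pure volatile compounds (>95% purity). Growth was followed by Bioscreen C optical density every 24 h for 72 h against a 10% Tween 80 control.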

[4] = system: Bacillus cereus; test: Antimicrobial activity against Bacillus cereus ATCC 11778 assessed as growth inhibition rate at 61.12 mg/l after 72 hr by spectrophotometry; conditions: ATCC 11778, 72 h, read-out: GI; procedure, shortened: as §1
[5] = system: Escherichia coli; test: Antimicrobial activity against Escherichia coli O157:H7 ATCC 43894 assessed as growth inhibition rate at 247 mg/l after 72 hr by spectrophotometry; conditions: O157:H7 ATCC 43894, 72 h, read-out: GI
[6] = system: Salmonella typhimurium; test: Antimicrobial activity against Salmonella enterica subsp. enterica serovar Typhimurium ATCC 14028 assessed as growth inhibition rate at 6.12 mg/l after 72 hr by spectrophotometry; conditions: ATCC 14028, 72 h, read-out: GI
[7] = system: Staphylococcus aureus; test: Antimicrobial activity against Staphylococcus aureus ATCC 25923 assessed as growth inhibition rate at 107.52 mg/l after 72 hr by spectrophotometry; conditions: ATCC 25923, 72 h, read-out: GI
[8] = system: Bacillus cereus; test: Antimicrobial activity against Bacillus cereus ATCC 11778 assessed as growth inhibition rate at 247 mg/l after 72 hr by spectrophotometry; conditions: ATCC 11778, 72 h, read-out: GI; procedure, shortened: as §1
[9] = system: Escherichia coli; test: Antimicrobial activity against Escherichia coli O157:H7 ATCC 43894 assessed as growth inhibition rate at 6.12 mg/l after 72 hr by spectrophotometry; conditions: O157:H7 ATCC 43894, 72 h, read-out: GI
[10] = system: Staphylococcus aureus; test: Antimicrobial activity against Staphylococcus aureus ATCC 25923 assessed as growth inhibition rate at 215.04 mg/l after 72 hr by spectrophotometry; conditions: ATCC 25923, 72 h, read-out: GI
[11] = system: Vibrio parahaemolyticus; test: Antimicrobial activity against Vibrio parahaemolyticus ATCC 33844 assessed as growth inhibition rate at 215.04 mg/l after 72 hr by spectrophotometry; conditions: ATCC 33844, 72 h, read-out: GI

With CCC/C=C/C=O the inhibition of growth at 43 µg/mL [1] was 91.8%, the inhibition of growth at 21.52 µg/mL [2] was 99.6% and the inhibition of growth at 247 µg/mL [3] was 99.7%. It also gave an inhibition of growth at 61.12 µg/mL [4] of 98.7%, an inhibition of growth at 247 µg/mL [5] of 99.9% and an inhibition of growth at 6.12 µg/mL [6] of 47.1%. For the same compound, the inhibition of growth at 107.52 µg/mL [7] was 96.7%, the inhibition of growth at 247 µg/mL [8] was 98.8% and the inhibition of growth at 6.12 µg/mL [9] was 7.3%. For the same compound, the inhibition of growth at 215.04 µg/mL [10] was 100% and the inhibition of growth at 215.04 µg/mL [11] was 99.8%.
